Assay [1] has as its system WI-38 normal fibroblast cells. Nature of the assay: MTT cytotoxicity towards normal human cells WI-38. To be noted: WI-38, 24 h, read-out: IC50 WI-38. The assay is classed as cell-based.
Assay [2] concerns HCT-116, HePG-2, HeLa and MCF-7 cells. Nature of the assay: MTT cytotoxicity summarised over the 4 cancer cell lines. The assay is classed as cell-based. Particulars: Homo sapiens, read-out: IC50 range of one compound over the cancer cell lines. Put shortly: (§1)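 Cells were grown in medium with 10% FBS, penicillin/streptomycin, 37°C, 5% CO2, then seeded at 1.0×10^4 cells/well and held 48 h. Test compound was added at 1.56, 3.125, 6.25, 12.5, 25, 50 and 100, for 24 h. MTT (5 mg/mL stock) was added for 4 h, formazan dissolved in DMSO and A570 read. Viability was taken relative to untreated wells. IC50 came from a Boltzmann sigmoidal fit, in triplicate, mean ± SD.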

In assay [3] the test system is MCF-7 cells. Put plainly: Cell cycle analysis by PI staining and flow cytometry. The assay is classed as cell-based, human. To be noted: MCF-7, 24 h at IC50 of the compound.
Assay [4] has as its system MCF-7 cells. Nature of the assay: Annexin V-FITC/PI apoptosis assay. The assay is classed as cell-based, human. Particulars: MCF-7, 24 hours of incubation. Put shortly:
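MCF-7 cells were treated with test compound for 24 h, with DMSO as control. 1–5×10^5 cells were pelleted by centrifugation and resuspended in binding buffer. They were stained with Annexin V-FITC and PI for 5 min at room temperature in the dark, then analysed by flow cytometry. Quadrants: Q1 necrotic, Q2 late apoptotic, Q3 live, Q4 early apoptotic.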

The test system of assay [5] is breast cancer (MCF-7) cell line. Nature of the assay: MTT cytotoxicity, MCF-7. It is filed as cell-based. Particulars: Homo sapiens, MCF7, 24 h, read-out: IC50 MCF-7. Put shortly: as §1
The subject of assay [6] is colorectal (HCT116) carcinoma cell line. Nature of the assay: MTT cytotoxicity, HCT-116. Particulars: Homo sapiens, HCT-116, 24 h, read-out: IC50 HCT-116. The assay is classed as cell-based.
Assay [7] has as its system hepatocellular (HePG2) carcinoma cell line. Nature of the assay: MTT cytotoxicity, HePG-2. The assay is classed as cell-based. To be noted: Homo sapiens, HepG2, 24 h, read-out: IC50 HePG-2.
The subject of assay [8] is human cervical (Hela) carcinoma cell line. Put plainly: MTT cytotoxicity, Hela. Particulars: 24 h, read-out: IC50 Hela. It is filed as cell-based. Put shortly:
as §1

The next assay deals with VEGFR-2 enzyme (Homo sapiens, UniProt P35968). Put plainly: VEGFR-2 kinase inhibitory assay. The assay is classed as biochemical.
In the next assay the test system is VEGFR-2. To be noted: read-out: IC50 VEGFR-2; reference medicine pazopanib; cited from earlier work.
In assay [9] the test system is prostate cancer PC3 cell line. Particulars: read-out: IC50 PC3 cell line; cited from earlier work.
The subject of assay [10] is VEGF-induced proliferation. Particulars: read-out: IC50 VEGF-induced proliferation; cited from earlier work.

The values that follow come from paper PMC11568772 (Drug Design, Development and Therapy, 2024).

Sequence of VEGFR-2 enzyme (P35968 20-1356): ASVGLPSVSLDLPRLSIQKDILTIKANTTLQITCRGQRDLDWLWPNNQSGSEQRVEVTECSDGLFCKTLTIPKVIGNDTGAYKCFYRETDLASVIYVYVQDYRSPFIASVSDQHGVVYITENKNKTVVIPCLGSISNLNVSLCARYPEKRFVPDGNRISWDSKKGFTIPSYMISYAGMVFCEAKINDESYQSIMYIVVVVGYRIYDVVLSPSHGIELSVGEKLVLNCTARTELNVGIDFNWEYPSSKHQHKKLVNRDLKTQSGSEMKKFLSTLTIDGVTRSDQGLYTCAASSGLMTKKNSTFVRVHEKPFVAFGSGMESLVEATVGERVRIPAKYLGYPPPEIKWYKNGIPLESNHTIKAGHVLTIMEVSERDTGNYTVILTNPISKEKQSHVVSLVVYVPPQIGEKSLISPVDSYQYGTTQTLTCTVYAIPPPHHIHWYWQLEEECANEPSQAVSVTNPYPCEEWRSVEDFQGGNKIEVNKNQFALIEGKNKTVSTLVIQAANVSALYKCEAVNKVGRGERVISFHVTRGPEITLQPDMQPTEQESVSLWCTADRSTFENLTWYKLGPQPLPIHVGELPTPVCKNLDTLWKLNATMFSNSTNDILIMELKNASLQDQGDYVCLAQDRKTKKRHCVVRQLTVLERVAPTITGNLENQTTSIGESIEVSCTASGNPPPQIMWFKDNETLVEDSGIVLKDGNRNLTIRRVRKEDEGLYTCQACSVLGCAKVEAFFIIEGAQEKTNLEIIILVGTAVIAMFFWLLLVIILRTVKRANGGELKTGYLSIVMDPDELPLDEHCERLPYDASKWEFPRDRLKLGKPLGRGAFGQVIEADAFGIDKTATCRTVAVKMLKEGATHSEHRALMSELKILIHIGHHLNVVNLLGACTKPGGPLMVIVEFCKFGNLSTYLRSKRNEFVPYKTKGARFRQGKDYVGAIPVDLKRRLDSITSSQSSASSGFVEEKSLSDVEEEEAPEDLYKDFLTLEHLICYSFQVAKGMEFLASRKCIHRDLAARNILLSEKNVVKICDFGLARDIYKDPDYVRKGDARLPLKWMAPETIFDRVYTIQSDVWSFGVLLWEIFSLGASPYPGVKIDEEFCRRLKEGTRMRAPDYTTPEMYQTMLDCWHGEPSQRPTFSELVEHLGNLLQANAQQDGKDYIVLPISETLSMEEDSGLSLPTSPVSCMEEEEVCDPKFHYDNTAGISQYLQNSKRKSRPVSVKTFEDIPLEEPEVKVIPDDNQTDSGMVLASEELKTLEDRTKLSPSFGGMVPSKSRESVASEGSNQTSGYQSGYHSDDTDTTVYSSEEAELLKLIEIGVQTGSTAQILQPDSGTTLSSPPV

Consider `O=C(NCCSc1nc2cc(Cl)ccc2c(=O)n1-c1ccccc1)NCc1ccc(Cl)cc1` [Compound 5p, 1-(2-((7-Chloro-4-Oxo-3-Phenyl-3,4-Dihydroquinazolin-2-Yl)thio)ethyl)-3-(4-Chlorobenzyl)urea], for which the IC50 is 56.9 ± 3.3 µM in assay [1]; 7.99 to 14.3 µM in assay [2]; 7.99 ± 0.5 µM in assay [5]; 8.32 ± 0.7 µM in assay [6]; 9.72 ± 0.7 µM in assay [7]; 14.3 ± 1.2 µM in [8]. Also, on VEGFR-2 enzyme, the IC50 came out at 0.117 µM. Moreover, the “Cell Cycle Distribution (%) G2-M” value with MCF-7 cells [3] (DMSO control 16.75) was 7.82%. The “Cell Cycle Distribution (%) S” value in the assay with MCF-7 cells [3] (DMSO control 29.16) amounted to 35.02%. Also, the “Cell Cycle Distribution (%) G0-G1” value in the assay on MCF-7 cells [3] (DMSO control 54.09) is 57.16%. Also, the “necrosis (Q1)” value in the assay with MCF-7 cells [4] amounted to 4.23%. In addition, in the assay on MCF-7 cells [4] (control 0.27%), the “late apoptosis (Q2)” value came to 12.51%. Moreover, in the assay on MCF-7 cells [4] (control 0.61%), the “early apoptosis (Q4)” value was 26.11%. The same molecule displayed a total apoptosis with MCF-7 cells [4] (control 2.29%) of 42.85%. In addition, the inhibition at 0.01 µM on VEGFR-2 enzyme (read-out: % Inhibition 0.01 μM, VEGFR-2 enzyme, 0.01 μM) was 31.4%. In addition, at VEGFR-2 enzyme (read-out: % Inhibition 0.1 μM, VEGFR-2 enzyme, 0.1 μM), the inhibition at 0.1 µM is 44.4%. The inhibition at 1 µM at VEGFR-2 enzyme (read-out: % Inhibition 1 μM, VEGFR-2 enzyme, 1 μM) turned out to be 70.5%. For the same molecule, at VEGFR-2 enzyme (read-out: % Inhibition 10 μM, VEGFR-2 enzyme, 10 μM), the inhibition at 10 µM turned out to be 88.3%. For the same molecule, the inhibition at 100 µM at VEGFR-2 enzyme (read-out: % Inhibition 100 μM, VEGFR-2 enzyme, 100 μM) is 93.5%.
In the case of `Cc1ccc(Nc2nccc(N(C)c3ccc4c(C)n(C)nc4c3)n2)cc1S(N)(=O)=O` [pazopanib], the IC50 in the assay on VEGFR-2 is […].
Take `CNC(=O)c1cc(Oc2ccc(NC(=O)Nc3ccc(Cl)c(C(F)(F)F)c3)cc2)ccn1` [SOR, Sorafenib, reference compound]: the IC50 was 4.17 ± 0.2 µM in assay [5] and 17.3 µM in assay [9].
Regarding `COc1cc2c(Oc3ccc4[nH]c(C)cc4c3F)ncnc2cc1OCCCN1CCCC1` [Cediranib], the IC50 in [10] was under 0.001 µM.

As usually defined, the inhibition is the change of the read-out against control, counted positive when it falls.
